Source: PMC7318623 (Chemmedchem, 2020)

Tests used:
[1] = target: T1, PPARγ (Homo sapiens, UniProt P37231); assay: PPARγ luciferase transactivation assay; type: cell-based
T1 sequence (P37231 238-503 limits assumed): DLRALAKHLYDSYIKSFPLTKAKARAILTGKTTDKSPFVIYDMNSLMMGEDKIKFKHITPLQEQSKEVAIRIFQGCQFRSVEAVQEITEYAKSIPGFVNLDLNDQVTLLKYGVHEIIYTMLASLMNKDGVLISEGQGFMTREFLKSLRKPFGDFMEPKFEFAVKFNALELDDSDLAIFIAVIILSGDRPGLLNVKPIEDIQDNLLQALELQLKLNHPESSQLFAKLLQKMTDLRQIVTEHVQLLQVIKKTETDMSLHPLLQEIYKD

[2] = test system: K562‐resistant cells; assay: Induction of cell death by PI FACS analyses, without or with imatinib; type: cell-based; details: for cell death rate, compound in combination with imatinib: 10 μM compound + 1 μM imatinib
[3] = test system: COS‐7 cells; assay: Modified MTT assay; type: cell-based, monkey; details: non-malignant COS-7 cells
Procedure, shortened: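 COS-7 cells seeded 2×10³ per well in triplicate, then 24 h in humidified 5% CO2/95% air at 37 °C before dosing. Test compound added at 20 μM alongside a DMSO vehicle control (DMSO ≤0.1% final) and incubated 72 h. Metabolic activity read by the EZ4U modified MTT (formazan) assay and expressed relative to vehicle control set at 100%. Mean + SD, ≥3 independent experiments, three replicates each.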

| Compound | cell death rate, compound in combination with imatinib ([2]; 72 h) [%] | EC50 [1] [µM] | other results |
| --- | --- | --- | --- |
| CCCc1nc2ccccc2n1Cc1ccc(-c2ccccc2C(=O)OC)cc1 [2 b, Methyl 4′‐((2‐propyl‐1H‐benzo[d]imidazol‐1‐yl)methyl)‐[1,1′‐biphenyl]‐2‐carboxylate] | 80 |  | PPARγ activation at 20 μM ([1]; compound at 20 μM, relative to pioglitazone 10 μM = 100 %): about 36%; cell death rate, compound alone ([2]; 10 μM compound, 72 h, without imatinib): 21%; cytotoxicity per se (in words) [3]: did not exert cytotoxicity per se |
| O=C(O)c1ccccc1-c1ccc(Cn2c3ccccc3c3ccccc32)cc1 [3 a, 4′‐((9H‐Carbazol‐9‐yl)methyl)‐[1,1′‐biphenyl]‐2‐carboxylic acid] |  | 10.4 ± 3.9 |  |
| CCCc1nc2ccccc2n1Cc1ccc(-c2ccccc2C(=O)O)cc1 [3 b, 4′‐((2‐Propyl‐1H‐benzo[d]imidazol‐1‐yl)methyl)‐[1,1′‐biphenyl]‐2‐carboxylic acid] | 31 | 6.98 ± 1.06 |  |
| CCc1c(C)n(Cc2ccc(-c3ccccc3C(=O)O)cc2)c2ccccc12 [3 c, 4′‐((3‐Ethyl‐2‐methyl‐1H‐indol‐1‐yl)methyl)‐[1,1′‐biphenyl]‐2‐carboxylic acid] |  | 6.86 ± 1.58 |  |
| CCCc1nc2cc(Br)ccc2n1Cc1ccc(-c2ccccc2C(=O)OC)cc1 [5 b, Methyl 4′‐((5‐bromo‐2‐propyl‐1H‐benzo[d]imidazol‐1‐yl)methyl)‐[1,1′‐biphenyl]‐2‐carboxylate] | 31 |  |  |
| O=C(O)c1ccccc1-c1ccc(Cn2c3ccccc3c3cc(Br)ccc32)cc1 [6 a, 4′‐((3‐Bromo‐9H‐carbazol‐9‐yl)methyl)‐[1,1′‐biphenyl]‐2‐carboxylic acid] |  | 5.68 ± 1.07 |  |
| CCc1c(C)n(Cc2ccc(-c3ccccc3C(=O)O)cc2)c2ccc(Br)cc12 [6 c, 4′‐((5‐Bromo‐3‐ethyl‐2‐methyl‐1H‐indol‐1‐yl)methyl)‐[1,1′‐biphenyl]‐2‐carboxylic acid] |  | 9.52 ± 0.74 |  |
| CCCc1nc2ccc(Br)cc2n1Cc1ccc(-c2ccccc2C(=O)OC)cc1 [6‐Br‐CO2CH3, methyl 4′‐((6‐bromo‐2‐propyl‐1H‐benzo[d]imidazol‐1‐yl)methyl)‐[1,1′‐biphenyl]‐2‐carboxylate] | 63 |  |  |
| Cc1ccc(NC(=O)c2ccc(CN3CCN(C)CC3)cc2)cc1Nc1nccc(-c2cccnc2)n1 [imatinib, reference compound] |  |  | cell death, imatinib alone ([2]; 1 μM imatinib, K562-resistant (KD225) cells): 10–20% |
| CCCc1nc2c(C)cc(-c3nc4ccccc4n3C)cc2n1Cc1ccc(-c2ccccc2C(=O)O)cc1 [telmisartan, reference compound] |  | 4.78 ± 0.79 |  |
